Published values pooled from the literature.
Protocols differ between the studies behind these lines.
Target: Mitogen-activated protein kinase 9 (MAPK9, Homo sapiens, UniProt P45984)

Structure (SMILES) | observed | technique | concentration | remaining binding [%]
C[C@@H]1CCN(c2nccc(-c3cnn4ncccc34)n2)C1 | binding | – | 1 µM | 64
COC(=O)Nc1nc2ccc(C(=O)c3ccccc3)cc2[nH]1 | cell-free assay | competition with immobilised ligand | 10 µM | 9.6
O=C(NCC1CCOCC1)c1n[nH]cc1NC(=O)c1c(F)cccc1F | binding | competition with immobilised ligand | 1 µM | 57
c1cnn2ncc(-c3ccnc(N4CCC45COC5)n3)c2c1 | binding | – | 1 µM | 44
Cc1cnc(Nc2ccc(C(=O)N3CCC(N4CCCC4)CC3)cc2)nc1-c1cc2ccccc2s1 | binding | competition with immobilised ligand | 1 µM | 14
C[C@@H]1CN(c2ccc3ncc(-c4ccc5[nH]nc(C6CC6)c5c4)n3n2)C[C@H](C)O1 | binding | competition with immobilised ligand | 50 nM | 80
CCN1CCN(Cc2ccc(C(=O)Nc3ccc(C)c(Oc4ccc5c(c4)CC(=O)N5)c3)cc2C(F)(F)F)CC1 | binding | competition with immobilised ligand | 1 µM | 29
CN(CCCC(F)(F)F)c1nccc(-c2cnn3ncccc23)n1 | binding | – | 1 µM | 90
CCC(=O)N[C@@H]1CC[C@H](C(=O)N(C)c2ccc(-c3nc4ccccc4o3)cc2)C1 | cell-free assay | competition with immobilised ligand | 1 µM | 98
COc1ccnn2ncc(-c3ccnc(N(C)C)n3)c12 | binding | – | 1 µM | 100
O=C(NCCCN1CCOCC1)c1ccc(Nc2ncc(Cl)c(-c3ccc(Cl)s3)n2)cc1 | binding | competition with immobilised ligand | 1 µM | 11
CC1=C(C#N)C(c2ccc3c(c2)c(NC(=O)c2ccccc2C)nn3C)C(C#N)=C(C)N1 | cell-free assay | competition with immobilised ligand | 1 µM | 73
N[C@H]1CCN(c2nccc(-c3cnn4ncccc34)n2)C1 | binding | – | 1 µM | 100
CCC(=N\O)/C(C)=C/c1ccc(F)cc1 | cell-free assay | competition with immobilised ligand | 1 µM | 92
CN(C)c1nccc(-c2cnn3ncccc23)n1 | binding | – | 1 µM | 55
CNCc1ccccc1-c1csc([C@H](C)Nc2nc(C)nc3cc(OC)c(OC)cc23)c1 | cell-free assay | competition with immobilised ligand | 1 µM | 71
O=C(NCCCN1CCOCC1)c1ccc(Nc2nccc(-c3cc4ccccc4s3)n2)cc1 | binding | competition with immobilised ligand | 1 µM | 33
CCS(=O)(=O)c1cc2cc(C[C@@](O)(CC(C)(C)c3ccc(F)cc3C(N)=O)C(F)(F)F)[nH]c2cn1 | cell-free assay | competition with immobilised ligand | 1 µM | 84
N#Cc1ccccc1CSc1nnc2c(n1)[nH]c1ccccc12 | binding | competition with immobilised ligand | 10 µM | 90
CN(C(=O)c1ccccc1)c1cc(N(C)c2ccc3c(c2)CCc2ccc(C(=O)NCCN4CCOCC4)cc2C3=O)ccc1F | cell-free assay | competition with immobilised ligand | 1 µM | 100
Nc1ncc2c(n1)-c1c([nH]c3ccc(C#CC4CC4)cc13)CCCC2 | binding | competition with immobilised ligand | 1 µM | 81
NS(=O)(=O)c1cc(NC(=O)C2(c3ccccc3Cl)CC2)ccc1Oc1cccc(Cl)c1 | cell-free assay | competition with immobilised ligand | 1 µM | 100
COc1cnc(Nc2cccc(S(N)(=O)=O)c2)nc1N1CCN(c2ccccc2)CC1 | binding | competition with immobilised ligand | 1 µM | 72
